# Screening data from PubChem.
# AHR activator – AHR activators, primary screen, cell-based, luminescence, luciferase reporter, human; Aryl hydrocarbon receptor (Homo sapiens), P35869; AHR-responsive luciferase reporter cells; activation, % at 5 µM; hit rate 2.5% among 320,000; AID 2796, 2010; in the data active means activation above about 47%;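 further: 0% = vehicle wells and 100% = reference agonist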
# Target sequence (P35869 whole entry, looked up): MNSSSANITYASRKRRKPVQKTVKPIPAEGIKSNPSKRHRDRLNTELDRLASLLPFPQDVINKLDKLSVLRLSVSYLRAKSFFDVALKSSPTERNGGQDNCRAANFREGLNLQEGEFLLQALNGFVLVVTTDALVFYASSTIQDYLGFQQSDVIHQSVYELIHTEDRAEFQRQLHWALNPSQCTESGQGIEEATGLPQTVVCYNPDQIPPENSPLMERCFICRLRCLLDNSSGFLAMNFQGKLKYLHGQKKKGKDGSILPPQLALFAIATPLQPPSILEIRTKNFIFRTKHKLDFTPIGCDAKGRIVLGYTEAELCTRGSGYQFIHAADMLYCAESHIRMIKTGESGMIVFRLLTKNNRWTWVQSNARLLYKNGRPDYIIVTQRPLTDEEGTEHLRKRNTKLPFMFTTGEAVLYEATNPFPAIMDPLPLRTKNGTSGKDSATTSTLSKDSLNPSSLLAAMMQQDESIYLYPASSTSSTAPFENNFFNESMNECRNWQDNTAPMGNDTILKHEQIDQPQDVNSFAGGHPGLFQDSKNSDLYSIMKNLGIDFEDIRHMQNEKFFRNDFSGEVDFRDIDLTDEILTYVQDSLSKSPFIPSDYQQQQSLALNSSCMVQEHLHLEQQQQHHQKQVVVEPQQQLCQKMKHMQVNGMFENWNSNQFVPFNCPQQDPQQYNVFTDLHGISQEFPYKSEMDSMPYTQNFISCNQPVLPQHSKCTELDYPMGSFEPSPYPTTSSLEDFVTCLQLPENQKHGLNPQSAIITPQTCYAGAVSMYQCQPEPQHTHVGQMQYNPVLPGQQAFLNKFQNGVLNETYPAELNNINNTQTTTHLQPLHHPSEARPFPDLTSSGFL
# MC4R ag barr – MC4R agonists recruiting beta-arrestin, primary screen, cell-based, luminescence, agonist arm of biased-ligand search; Melanocortin receptor 4 (Homo sapiens), P32245; U2OS MC4R beta-arrestin complementation; percent of melanotan II response, DMSO zero; activation, % at 8.9 µM; hit rate 0.98% among 360,000; AID 540308, 2011;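 active means activation above a per-plate cutoff, the mean activation of sample wells on that plate plus 3 SD, cut at about 8% in these data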
# FXN GAA850 act – FXN promoter activators, primary screen, cell-based, luciferase luminescence, HEK293 lucGAA850; HEK293 lucGAA850 FXN promoter luciferase reporter, 24 h; percent of 10 µM SAHA response; activation, % at 6 µM; hit rate 0.56% among 360,000;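 active means activation above the average of all compounds screened plus 3 SD, cutoff fixed separately per campaign, cut at about 7.5% in these data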;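 further: 0% = DMSO wells and 100% = 10 µM SAHA wells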
# MC4R antagonist – MC4R antagonists of cAMP signaling, primary screen, cell-based, TR-FRET, antagonist arm of biased-ligand search. hit rate 0.48% among 360,000. inhibition, % at 6.5 µM. AID 540295, 2011. MC4R-expressing cells, MTII-stimulated cAMP, LANCE TR-FRET. Melanocortin receptor 4 (Homo sapiens), P32245;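 active means inhibition above its plate's cutoff, the mean of tested wells on that plate plus 3 SD, cut at about 29% in these data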;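 further: 0% = Melanotan II alone and 100% = Melanotan II plus saturating MCL0020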
#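 System: U2OS cells stably expressing human melanocortin 4 receptor (MC4R). Reagent: Melanotan II challenge after compound preincubation. Doses: 6.5 µM. Times: 30-min compound, 1-h challenge, 1-h detection, room temperature. Measured by: TR-FRET with Eu-cAMP and labeled anti-cAMP, 671 nm. Replicates: singlicate.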
# HTR2A ag – mouse Htr2a agonists via beta-arrestin recruitment, primary screen, cell-based, luminescence | AID 624169, 2012 | hit rate 0.66% among 360,000 | activation, % at 7.6 µM | 5-hydroxytryptamine receptor 2A (Mus musculus), P35363 | CHO-K1 mHTR2A beta-arrestin complementation; percent of 30 µM serotonin response;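 active means activation above a run cutoff, the mean activation of all tested compounds plus 3 SD, cut at about 14% in these data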;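 further: 0% = plate median of compound wells and 100% = 30 µM serotonin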
# AHR act cf – AHR activators, confirmation, cell-based, luminescence, luciferase reporter, human; activation, % at 9 µM; hit rate 87% among 2,300; human cells, AHR-responsive luciferase reporter; shares compounds with AHR activator; in the data active means activation above about 49%;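 further: HepG2 hepatoma cells carrying a DRE-driven firefly luciferase reporter; 0% = vehicle wells and 100% = reference agonist wells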
# PXR counter – human PXR activators, counter-screen for AHR activator project, cell-based, luciferase luminescence. shares compounds with AHR activator. cell-based PXR reporter. activation, % at 11.6 µM. hit rate 88% among 2,300; in the data active means activation above about 11%;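 further: human hepatoma DPX-2 cells expressing full-length human PXR; 0% = DMSO and 100% = reference agonist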
# * hit, by the source's call; . = no result shown. The list is not random: actives were taken first. Their share in the collection is about 4.7%.
SMILES,AHR activator,MC4R ag barr,FXN GAA850 act,MC4R antagonist,HTR2A ag,AHR act cf,PXR counter
Cc1ccsc1/C=N/NC(=O)c1c[nH]c2ccccc12,101.5*,1.1,2.3,4.8,-4.0,142.1*,41.6*
COc1ccc2c(c1)CC=C1C2CCC2(C)C(=O)C(=NO)CC12 (stereo not given),.,4.7,4.8,5.4,3.2,.,.
COc1ccc(-c2cc(C(=O)N3CCN(S(=O)(=O)c4ccc(C)cc4)CC3)[nH]n2)cc1,111.3*,1.5,-0.4,-7.0,1.5,2.5,13.4*
O=C(NCc1cccnc1)c1ccc(-c2ccccc2[N+](=O)[O-])o1,86.6*,2.0,0.9,7.8,-1.2,94.7*,39.4*
Cc1c(C(=O)NCc2ccccc2CN2CCCC2)oc2c(F)cccc12,80.3*,0.6,-0.2,4.2,-7.1,95.4*,38.5*
COc1ccc([C@H]2N[C@]3(CCCN(Cc4ccc(C)cc4)C3=O)[C@H]3C(=O)N(Cc4ccccc4)C(=O)[C@@H]23)cc1,.,0.7,-5.0,6.9,-3.1,.,.
CC(=O)c1c(C)[nH]c(C(=O)NCCc2ccccc2)c1C,116.3*,-0.8,2.8,-0.1,2.9,70.0*,78.8*
Cn1c(=O)c(-c2ccccc2)nn2c3ccccc3nc12,109.6*,-1.0,3.4,4.0,2.0,130.8*,18.8*
Fc1ccc(C2c3[nH]c4ccccc4c3CCN2CCCn2cccn2)cc1 (stereo not given),29.2,-1.9,0.2,-3.3,-5.3,.,.
O=C(Nc1ccc(Cl)c(C(F)(F)F)c1)c1ccco1,81.7*,-0.7,-0.8,5.4,-2.4,1.4,5.8
CC(C)Cn1c(/C=C/c2ccccc2)nc2ccccc21,83.5*,-1.0,6.4,4.5,-5.2,119.1*,67.6*
Cc1cccc(NC(=O)c2cc(=O)[nH]c3ccccc23)c1,88.8*,-0.1,0.3,7.9,2.7,90.3*,10.8*
Cc1cc(Br)ccc1NC(=O)CN(C)C(=O)c1cc([N+](=O)[O-])ccc1N1CCOCC1,92.0*,-1.4,0.5,3.8,0.6,84.0*,53.0*
O=C(CN1C(=O)c2cccc3cccc1c23)NCc1cccnc1,17.4,-0.1,-0.5,2.4,-2.4,.,.
CC(C)CC(C)NNC(=O)c1cc2ccccc2[nH]1 (stereo not given),13.7,1.7,1.9,-2.3,1.1,.,.
CCN1C(=O)N/C(=C/c2cc(C)n(Cc3ccccc3)c2C)C1=O,135.8*,-1.6,-3.6,-16.1,4.3,103.3*,229.6*
Cc1nc(N2CCN(S(=O)(=O)c3cccs3)CC2)c2c(-c3ccccc3)c(C)sc2n1,.,0.7,1.6,9.2,-2.6,.,.
O=C(N/N=C/c1ccsc1)c1ccccn1,2.0,-1.1,5.5,-4.9,-1.3,.,.
COC(=O)c1c(NC(=O)COC(=O)CCNS(=O)(=O)c2ccccc2)sc(C)c1C,4.7,-1.6,1.1,9.4,-5.4,.,.
O=C(NCc1cccnc1)C(=O)NCC1OCCCN1S(=O)(=O)c1cc(F)ccc1F (stereo not given),.,-0.8,2.9,8.3,1.2,.,.
COCCCN(C(=O)CCSc1ccc(F)cc1)c1c(N)n(Cc2ccccc2)c(=O)[nH]c1=O,4.2,-0.6,2.2,1.0,-2.3,.,.
Cc1ccc(O)c(NC(=O)c2cccc(NC(=O)c3ccco3)c2)c1,103.9*,-2.5,1.9,-3.7,-0.2,129.4*,20.8*
Nc1ccc(Br)c2c1C(=O)c1ccccc1C2=O,95.3*,.,.,.,.,57.8*,16.4*
Cc1ccc(C)c(NC(=S)c2ccc3ccccc3n2)c1,88.0*,3.4,4.7,22.9,0.2,104.5*,15.6*
O=C(Nc1ccnc(-c2cccnc2)n1)c1ccccc1Cl,135.9*,-0.1,-0.1,2.8,1.6,37.4,16.9*
CC(C)CSC1=NSC2=NC(=O)/C(=C\c3coc4ccccc4c3=O)C(=N)N12,80.9*,2.7,5.1,17.5,3.3,17.3,18.1*
Clc1ccc(-c2cc3ccccc3[nH]2)cc1,91.2*,1.5,6.2,-1.4,3.6,42.6,7.9
